Reference: publication PMC12272722 (RSC Medicinal Chemistry, 2025)
Converted amounts (≈) assume the structure as drawn.

Assays:
[1] = Water thermodynamic solubility by HPLC; assay type: physicochemical; conditions: ultrapure water, 25 °C, thermodynamic from solid
[2] = test system: Trichophyton rubrum LM 237; assay: MIC99 by broth microdilution; assay type: cell-based; conditions: LM237, 168 h, read-out: MIC99 T. rubrum
In short: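 T. rubrum was cultured on Sabouraud dextrose agar at 27 °C for one week. Actively growing mycelium was collected into sterile distilled water with broken coverslips as inoculum. Test compound in 5% aqueous DMSO was diluted twofold serially in SDA over 2.0 × 10−1 to 2.4 × 10−5 mg mL−1. Plates were held at 30 °C and scored visually after 7 days. Run in triplicate with solvent blanks; amphotericin B and fluconazole as references.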

[3] = literature value; cited from earlier work

Compound | solubility at 24 h [1] [µM] | MIC99 [2] [µM] | Aqueous solubility at 25 °C [3]
COC(=O)[C@H](CO)NC(C)=C1C(=O)C=C2Oc3c(C(C)=O)c(O)c(C)c(O)c3[C@@]2(C)C1=O [(9bR,15S)-1, Methyl (1-((R)-6-acetyl-7,9-dihydroxy-8,9b-dimethyl-1,3-dioxo-3,9b-dihydrodibenzo[b,d]furan-2(1H)-ylidene)ethyl)-L-serinate] | 150 to 4700 (≈ 66.8 to 2090 µg/mL) | 450 (≈ 200 µg/mL) | 
CC(=O)c1c(O)c(C)c(O)c2c1OC1=CC(=O)C(=C(C)N[C@@H](CCCNC(=N)N)C(=O)O)C(=O)[C@@]12C [(9bR,15S)-2, (1-((R)-6-Acetyl-7,9-dihydroxy-8,9b-dimethyl-1,3-dioxo-3,9b-dihydrodibenzo[b,d]furan-2(1H)-ylidene)ethyl)-L-arginine] |  | 400 (≈ 200 µg/mL) | 
COC(=O)[C@H](CO)NC(C)=C1C(=O)C=C2Oc3c(C(C)=O)c(O)c(C)c(O)c3[C@]2(C)C1=O [(9bS,15S)-1, Methyl (1-((S)-6-acetyl-7,9-dihydroxy-8,9b-dimethyl-1,3-dioxo-3,9b-dihydrodibenzo[b,d]-furan-2(1H)-ylidene)ethyl)-L-serinate] | 150 (≈ 66.8 µg/mL) | 28 (≈ 12.5 µg/mL) | 
usnic acid [UA] |  |  | <0.3 (lit.)[60] mM

Further lines, with some results ahead:

solubility at 24 h [1] [µM] | MIC99 [2] [µM] | Compound | Aqueous solubility at 25 °C [3]
 | 100 (≈ 50.1 µg/mL) | CC(=O)c1c(O)c(C)c(O)c2c1OC1=CC(=O)C(=C(C)N[C@@H](CCCNC(=N)N)C(=O)O)C(=O)[C@]12C [(9bS,15S)-2, (1-((S)-6-Acetyl-7,9-dihydroxy-8,9b-dimethyl-1,3-dioxo-3,9b-dihydrodibenzo[b,d]furan-2(1H)-ylidene)ethyl)-L-arginine] | 
 | > 400 | C[C@@H]1[C@H](O)[C@@H](C)/C=C/C=C/C=C/C=C/C=C/C=C/C=C/[C@H](O[C@@H]2O[C@H](C)[C@@H](O)[C@H](N)[C@@H]2O)C[C@@H]2O[C@](O)(C[C@@H](O)C[C@@H](O)[C@H](O)CC[C@@H](O)C[C@@H](O)CC(=O)O[C@H]1C)C[C@H](O)[C@H]2C(=O)O [AmB, amphotericin B, reference compound] | 
 | > 200 | OC(Cn1cncn1)(Cn1cncn1)c1ccc(F)cc1F [FCZ, fluconazole, reference compound] | 
